Test results as given in ChEMBL document CHEMBL4308847, “Discovery, Structure-Activity Relationship, and Biological Characterization of a Novel Series of 6-((1 H-Pyrazolo[4,3- b]pyridin-3-yl)amino)-benzo[ d]isothiazole-3-carboxamides as Positive Allosteric Modulators of the Metabotropic Glutamate Receptor 4 (mGlu4)” (J Med Chem, 2018).
Activity calls are given as the source filed them. The rule behind the calls is not given here.

Legend:
[1] = Intrinsic clearance in human liver microsomes at 1 uM preincubated for 5 mins followed by NADPH addition measured up to 45 mins by LC-MS/MS analysis; assay type: ADME, Microsome; settings: read-out: CLH
Outline: (§1)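 Intrinsic and predicted hepatic clearance derived from liver microsome incubations.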

[2] = molecular target: Metabotropic glutamate receptor 4 (Rattus norvegicus, UniProt P31423); experiment: (§2) Positive allosteric modulation of rat mGlu4 receptor expressed in HEK cells co-expressing GIRK1/2 assessed as increase in glutamate-induced thallium flux preincubated for 140 secs followed by glutamate addition and measured after 2.5 mins by FluoZin-2-AM dye based fluorescence assay; assay type: cell-based
Outline: (§3)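 HEK cells co-expressing rat mGlu4 and GIRK1/2 were loaded for 1 h at room temperature with FluoZin-2 AM (330 nM final) in HBSS/20 mM HEPES pH 7.4. Compound was incubated 140 s, then thallium buffer with or without agonist was added. Reading continued for 2.5 min at room temperature. Potency was fitted by four-parameter logistic.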

[3] = Plasma concentration in rat administered as iv cassette dose; assay type: ADME, organism-based; settings: in vivo
Outline: (§4)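 Cassette dosing in male Sprague-Dawley rats (~300 g, n = 1 per experiment), with carotid artery and jugular vein catheters. Animals acclimated about one week with food and water ad libitum. Plasma (ng/mL) and brain (ng/g) levels were measured and Kp calculated.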

[4] = Fraction unbound in human plasma after 4 hrs by equilibrium dialysis method; assay type: ADME, cell-free
[5] = Intrinsic clearance in rat liver microsomes at 1 uM preincubated for 5 mins followed by NADPH addition measured up to 45 mins by LC-MS/MS analysis; assay type: ADME, Microsome; settings: read-out: CLH; outline: as §1
[6] = Drug uptake in rat brain administered as iv cassette dose; assay type: ADME, organism-based; settings: in vivo; outline: as §4
[7] = Brain to plasma partition coefficient, Kp of the compound in rat administered as iv cassette dose; assay type: ADME, organism-based; settings: brain and plasma, read-out: Kp; outline: as §4
[8] = AUC in rat at 15 mg/kg, po qd for 4 days measured on day 4 post dose; settings: in vivo
[9] = Cmax in rat at 15 mg/kg, po qd for 4 days measured on day 1 post dose; settings: in vivo
[10] = Cmax in rat at 15 mg/kg, po qd for 4 days measured on day 4 post dose; settings: in vivo
[11] = molecular target: T1, Metabotropic glutamate receptor 4 (Homo sapiens, UniProt Q14833); experiment: (§5) Positive allosteric modulation of human mGlu4 receptor expressed in CHO cells co-expressing Gqi5 assessed as increase in glutamate-induced calcium mobilization preincubated for 142 secs followed by EC20 glutamate addition and measured after 147 secs by Fluo-4-AM dye based fluorescence assay relative to control; assay type: functional, cell-based
Outline: (§6)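 CHO cells expressing human mGlu4 and Gqi5, plated at 30,000 cells/well and grown overnight at 37 °C, 5% CO2. Cells were loaded with 1 μM Fluo-4 AM for 45 min at 37 °C in HBSS/20 mM HEPES/2.5 mM probenecid. Compounds were run as 10-point, 1:3 dilution series. After 142 s, EC20 glutamate was added; 147 s later, EC80 glutamate. Fluorescence was normalized to the maximal glutamate response. EC50 and %Glu Max were fitted by four-parameter logistic, with maximum normalized to PHCCC.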

[12] = Drug uptake in cerebrospinal fluid of Sprague-Dawley rat model of haloperidol-induced catalepsy at 10 mg/kg, po; assay type: ADME, organism-based; settings: in vivo, read-out: Drug uptake
Outline: (§7)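 Male Sprague-Dawley rats given haloperidol 0.75 mg/kg i.p., then returned to cages for 60 min. Compound 10 mg/kg was dosed orally 30 min before catalepsy testing. Plasma, brain and CSF were then assayed, and free levels reported.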

[13] = system: Rattus norvegicus; experiment: Reversal of haloperidol-induced catalepsy in Sprague-Dawley rat assessed as decrease in latency to remove forepaws from bar at 10 mg/kg, po administered 30 mins prior to test; assay type: functional, organism-based
Outline: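 Male Sprague-Dawley rats were randomized and given haloperidol 0.75 mg/kg i.p., then 60 min in home cage. Vehicle or compound (10 mg/kg) was given orally 30 min before catalepsy testing, N = 11–12 rats/group. Data analyzed by one-way ANOVA with Dunnett's test versus vehicle + haloperidol.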

[14] = Unbound plasma concentration in Sprague-Dawley rat model of haloperidol-induced catalepsy at 10 mg/kg, po; assay type: ADME, organism-based; settings: in vivo; outline: as §7
[15] = AUC in rat at 15 mg/kg, po qd for 4 days measured on day 1 post dose; settings: in vivo
[16] = Unbound drug level in brain of Sprague-Dawley rat model of haloperidol-induced catalepsy at 10 mg/kg, po; assay type: ADME, organism-based; settings: in vivo; outline: as §7
[17] = Clearance in rat administered as iv cassette dose; assay type: ADME, organism-based; settings: in vivo
Outline: (§8)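 IV cassette in male Sprague-Dawley rats (~300 g, n = 1 per experiment), cannulated in carotid artery and jugular vein and acclimated about one week. Plasma clearance, Vss, t1/2 and MRT were derived.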

[18] = molecular target: Metabotropic glutamate receptor 4 (Rattus norvegicus) (UniProt P31423); experiment: as §2, with “assay relative to control” for “assay”; assay type: cell-based; outline: as §3
[19] = Plasma concentration in Sprague-Dawley rat model of haloperidol-induced catalepsy at 10 mg/kg, po; assay type: ADME, organism-based; settings: in vivo; outline: as §7
[20] = Fraction unbound in rat plasma after 4 hrs by equilibrium dialysis method; assay type: ADME, cell-free
[21] = molecular target: T2, Cytochrome P450 1A2 (Homo sapiens, UniProt P05177); experiment: Inhibition of CYP1A2 in human liver microsomes using phenacetin as substrate preincubated for 15 mins followed by substrate addition and measured after 8 mins by LC-MS/MS analysis; assay type: ADME
T2 sequence (P05177 whole entry): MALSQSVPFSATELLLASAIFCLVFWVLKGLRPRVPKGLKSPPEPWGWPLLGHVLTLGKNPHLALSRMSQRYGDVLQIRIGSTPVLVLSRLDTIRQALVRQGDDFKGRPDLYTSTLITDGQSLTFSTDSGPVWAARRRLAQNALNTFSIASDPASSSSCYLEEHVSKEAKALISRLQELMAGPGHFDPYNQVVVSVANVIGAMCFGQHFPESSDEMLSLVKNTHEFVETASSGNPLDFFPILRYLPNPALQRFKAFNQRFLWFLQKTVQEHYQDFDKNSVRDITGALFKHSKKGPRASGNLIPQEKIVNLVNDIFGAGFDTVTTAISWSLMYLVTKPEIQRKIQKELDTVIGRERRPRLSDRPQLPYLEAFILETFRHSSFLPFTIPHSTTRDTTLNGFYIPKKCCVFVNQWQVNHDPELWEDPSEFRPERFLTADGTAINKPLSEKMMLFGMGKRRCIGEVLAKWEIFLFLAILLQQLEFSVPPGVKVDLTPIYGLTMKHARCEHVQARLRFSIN
Outline: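 IC50 for CYP1A2 inhibition determined in human liver microsomes using specific probe substrate-metabolite pairs.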

[22] = molecular target: T1, Metabotropic glutamate receptor 4; experiment: as §5, with “subsequent EC80 glutamate addition” for “measured”, “assay” for “assay relative to control”; assay type: functional, cell-based; outline: as §6
[23] = Drug uptake in brain of Sprague-Dawley rat model of haloperidol-induced catalepsy at 10 mg/kg, po; assay type: ADME, organism-based; settings: in vivo, read-out: Drug uptake; outline: as §7
[24] = Half life in rat administered as iv cassette dose; assay type: ADME, organism-based; settings: in vivo; outline: as §8
[25] = molecular target: T3, AhR (read out as CYP1A2 induction) (Homo sapiens, UniProt P35869); experiment: Activation of AhR (unknown origin) assessed as CYP1A2 induction relative to control; assay type: ADME; settings: read-out: FC
T3 sequence (P35869 whole entry): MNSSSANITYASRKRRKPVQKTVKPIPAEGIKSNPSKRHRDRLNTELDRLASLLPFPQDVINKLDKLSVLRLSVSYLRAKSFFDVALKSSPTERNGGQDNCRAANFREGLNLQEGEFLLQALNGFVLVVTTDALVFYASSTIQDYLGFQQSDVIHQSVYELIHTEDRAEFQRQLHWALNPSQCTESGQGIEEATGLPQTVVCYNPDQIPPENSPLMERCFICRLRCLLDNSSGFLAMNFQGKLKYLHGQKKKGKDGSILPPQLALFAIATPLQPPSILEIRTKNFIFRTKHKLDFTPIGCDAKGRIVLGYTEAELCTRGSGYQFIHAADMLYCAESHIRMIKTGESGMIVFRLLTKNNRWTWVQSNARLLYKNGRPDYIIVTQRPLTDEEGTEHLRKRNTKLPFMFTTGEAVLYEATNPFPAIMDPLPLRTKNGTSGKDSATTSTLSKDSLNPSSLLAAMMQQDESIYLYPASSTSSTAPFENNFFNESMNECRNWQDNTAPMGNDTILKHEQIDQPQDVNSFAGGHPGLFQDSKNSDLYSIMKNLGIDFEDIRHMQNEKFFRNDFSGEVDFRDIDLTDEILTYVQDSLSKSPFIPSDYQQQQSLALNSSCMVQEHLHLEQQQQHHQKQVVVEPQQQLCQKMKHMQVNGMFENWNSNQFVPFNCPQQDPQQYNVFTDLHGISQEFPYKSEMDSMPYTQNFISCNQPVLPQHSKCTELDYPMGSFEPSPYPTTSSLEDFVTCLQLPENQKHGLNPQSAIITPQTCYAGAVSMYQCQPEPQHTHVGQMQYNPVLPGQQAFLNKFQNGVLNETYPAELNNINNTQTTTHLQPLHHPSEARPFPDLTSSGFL

T1 sequence (Q14833 whole entry): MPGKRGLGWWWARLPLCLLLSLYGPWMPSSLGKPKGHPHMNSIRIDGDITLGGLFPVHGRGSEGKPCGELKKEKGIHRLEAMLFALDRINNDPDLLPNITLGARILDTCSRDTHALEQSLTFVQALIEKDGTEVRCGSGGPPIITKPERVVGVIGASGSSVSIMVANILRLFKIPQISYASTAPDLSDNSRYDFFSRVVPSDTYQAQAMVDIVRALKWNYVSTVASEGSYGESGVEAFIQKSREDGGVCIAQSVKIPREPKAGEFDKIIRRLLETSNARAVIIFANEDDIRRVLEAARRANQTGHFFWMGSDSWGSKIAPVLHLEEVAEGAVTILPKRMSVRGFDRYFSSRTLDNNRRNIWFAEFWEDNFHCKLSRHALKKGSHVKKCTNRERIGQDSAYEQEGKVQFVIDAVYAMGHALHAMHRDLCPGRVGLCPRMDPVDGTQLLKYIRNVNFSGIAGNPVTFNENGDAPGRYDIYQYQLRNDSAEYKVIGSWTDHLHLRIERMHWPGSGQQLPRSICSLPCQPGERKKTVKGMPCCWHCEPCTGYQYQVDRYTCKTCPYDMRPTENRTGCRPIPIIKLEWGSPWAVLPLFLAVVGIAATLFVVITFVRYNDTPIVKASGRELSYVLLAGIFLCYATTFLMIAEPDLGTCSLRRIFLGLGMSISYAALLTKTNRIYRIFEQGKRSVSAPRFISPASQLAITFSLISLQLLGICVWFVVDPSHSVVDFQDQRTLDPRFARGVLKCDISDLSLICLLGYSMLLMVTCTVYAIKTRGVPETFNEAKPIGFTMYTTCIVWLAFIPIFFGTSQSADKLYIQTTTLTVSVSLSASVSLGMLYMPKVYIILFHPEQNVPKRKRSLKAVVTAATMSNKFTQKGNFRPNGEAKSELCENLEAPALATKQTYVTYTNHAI
Sequence of Metabotropic glutamate receptor 4 (Rattus norvegicus, UniProt P31423) (P31423 whole entry): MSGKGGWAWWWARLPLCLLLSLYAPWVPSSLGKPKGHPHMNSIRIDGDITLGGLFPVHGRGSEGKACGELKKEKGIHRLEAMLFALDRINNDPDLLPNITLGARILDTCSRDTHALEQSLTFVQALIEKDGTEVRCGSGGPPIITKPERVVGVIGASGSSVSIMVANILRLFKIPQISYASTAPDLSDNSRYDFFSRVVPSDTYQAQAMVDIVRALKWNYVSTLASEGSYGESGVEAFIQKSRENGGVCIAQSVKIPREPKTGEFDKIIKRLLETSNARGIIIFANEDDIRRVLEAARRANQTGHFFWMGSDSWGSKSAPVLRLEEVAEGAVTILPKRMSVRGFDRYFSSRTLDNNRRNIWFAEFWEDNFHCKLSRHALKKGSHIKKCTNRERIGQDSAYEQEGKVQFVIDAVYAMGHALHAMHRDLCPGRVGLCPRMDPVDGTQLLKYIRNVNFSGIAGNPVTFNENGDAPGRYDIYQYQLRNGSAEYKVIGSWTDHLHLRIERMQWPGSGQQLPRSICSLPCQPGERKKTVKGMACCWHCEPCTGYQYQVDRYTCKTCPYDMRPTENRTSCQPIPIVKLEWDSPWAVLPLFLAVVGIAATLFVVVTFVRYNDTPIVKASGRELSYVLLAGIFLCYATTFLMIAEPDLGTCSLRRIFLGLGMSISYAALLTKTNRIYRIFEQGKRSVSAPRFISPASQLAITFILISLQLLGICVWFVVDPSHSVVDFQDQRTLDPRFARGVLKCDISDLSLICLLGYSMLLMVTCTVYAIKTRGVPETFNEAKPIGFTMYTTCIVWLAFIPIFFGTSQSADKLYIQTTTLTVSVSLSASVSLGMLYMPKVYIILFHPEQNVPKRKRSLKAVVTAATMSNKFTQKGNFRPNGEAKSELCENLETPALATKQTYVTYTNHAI
Sequence of Metabotropic glutamate receptor 4 (Rattus norvegicus) (P31423 whole entry): as above

Structure (SMILES): CC(C)(C)Cc1noc2cc(Nc3n[nH]c4nccnc34)ccc12
- CLint scaled at 1 µM [1]: 7.2 mL/min/kg
- EC50 [2]: 501 nM
- Cp [3]: 60.5 ng/mL
- fraction unbound at 4 h [4]: 0.023
- CLint scaled at 1 µM [5]: 62.5 mL/min/kg
- Drug uptake [6]: 285 ng/g
- Kp [7]: 4.7
- AUC at 96 h [8]: 690 ng·h/mL
- Cmax [9]: 86.3 ng/mL
- Cmax [10]: 62.8 ng/mL
- %max [11]: 83.5%
- concentration [12]: 627 nM
- Activity [13]: Active
- Cp(f) [14]: 11.2 nM
- AUC at 96 h [15]: 624 ng·h/mL
- Drug uptake(free) [16]: 5.8 nM
- clearance [17]: 37.8 mL/min/kg
- %max [18]: 98.7%
- concentration [19]: 450 nM
- fraction unbound at 4 h [20]: 0.023
- IC50 [21]: 3200 nM
- EC50 [22]: 860 nM
- concentration [23]: 958 nM
- half-life [24]: 1.46 h
- fold induction [25]: 6.4
